Measured values of several laboratories.
Target: Tyrosine-protein kinase Blk (BLK, Homo sapiens, UniProt P51451)

SMILES | read-out | technique | tested at | remaining binding [%]
COc1cnc(Nc2cccc(S(N)(=O)=O)c2)nc1N1CCN(c2ccccc2)C(=O)C1 | binding | competition with immobilised ligand | 1 µM | 100
C[C@@H]1CCN(c2nccc(-c3cnn4ncccc34)n2)C1 | binding | – | 1 µM | 100
COc1ncc2cc3ccccc3nc2c1C#N | cell-free assay | competition with immobilised ligand | 5 µM | 87
CO[C@@H](C)c1c(Nc2ccc([C@@H](N(C)C(=O)C3CCS(=O)(=O)CC3)C(F)(F)F)cc2)cnc2cc(Cl)nn12 | cell-free assay | competition with immobilised ligand | 1 µM | 56
CN(C)c1ncc(F)c(-c2cnn3ncccc23)n1 | binding | – | 1 µM | 90
Nc1cnc(N2CCc3cc(S(=O)(=O)Nc4c(F)cc(Cl)cc4F)cc(N4CCCC4=O)c32)nc1 | cell-free assay | competition with immobilised ligand | 1 µM | 100
F[C@@H]1CCN(c2nccc(-c3cnn4ncccc34)n2)C1 | binding | – | 1 µM | 100
O=C(Nc1c[nH]nc1C(=O)NC1CCNCC1)c1cc(F)cc(F)c1 | binding | competition with immobilised ligand | 1 µM | 83
CN([C@@H]1CCc2c(CC(=O)O)c3cc(S(C)(=O)=O)ccc3n2C1)S(=O)(=O)c1ccc(F)cc1 | cell-free assay | competition with immobilised ligand | 1 µM | 99
CN(c1nccc(-c2cnn3ncccc23)n1)C1CC1 | binding | – | 1 µM | 100
O=C(c1ccc(Nc2ncc(Cl)c(-c3ccc(Cl)s3)n2)cc1)N1CCC(N2CCCC2)CC1 | binding | competition with immobilised ligand | 1 µM | 100
COc1cc(-c2cn(C3CCc4ccccc4N(CC(F)(F)F)C3=O)nn2)ccc1-n1ccc(C)n1 (stereo not shown) | cell-free assay | competition with immobilised ligand | 1 µM | 100
O=C(NCCCN1CCOCC1)c1ccc(Nc2nccc(-c3cc4ccccc4s3)n2)cc1 | binding | competition with immobilised ligand | 1 µM | 100
COc1cnc(Nc2cccc(S(N)(=O)=O)c2)nc1N1CCN(c2ccccc2)CC1 | binding | competition with immobilised ligand | 1 µM | 80
Cc1cnc(Nc2ccc(C(=O)N3CCC(N4CCCC4)CC3)cc2)nc1-c1cc2ccccc2s1 | binding | competition with immobilised ligand | 1 µM | 74
c1ccc(N2CCN(Cc3nc4ccccc4[nH]3)CC2)nc1 | cell-free assay | competition with immobilised ligand | 1 µM | 100
c1cnn2ncc(-c3ccnc(N4CCC45COC5)n3)c2c1 | binding | – | 1 µM | 100
O=C(N1CCS(=O)(=O)CC1)N1C[C@H](c2ccc(OC(F)(F)F)cc2)C[C@H](c2nc(C3CC3)no2)C1 | cell-free assay | competition with immobilised ligand | 1 µM | 100
c1cncc(-c2cccc(Nc3nccc(NC4CCCCC4)n3)c2)c1 | binding | competition with immobilised ligand | 10 µM | 5.8
N[C@@H]1CCN(c2nccc(-c3cnn4ncccc34)n2)C1 | binding | – | 1 µM | 97
FC(F)(F)c1ccc2c(c1)nc(-c1cccnc1)n2C1CC1 | cell-free assay | competition with immobilised ligand | 1 µM | 96
FC(F)(F)Oc1cccc(-c2cnc3ccc(-c4ccncc4)nn23)c1 | cell-free assay | competition with immobilised ligand | 5 µM | 51
